Laboratory results as given in ChEMBL document CHEMBL1938329, “The discovery of potent, selective, and orally active pyrazoloquinolines as PDE10A inhibitors for the treatment of Schizophrenia” (Bioorg Med Chem Lett, 2012).
Active and inactive are the calls of the source. No cut-off for these calls is given here.

Experiments:
Homo sapiens [1] = species on record: Homo sapiens; experiment: Selectivity ratio of Ki for recombinant human PDE1 to Ki for recombinant human PDE10A
Procedure, shortened: (§1)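 Recombinant human PDE enzymes (PDE1–11) were tested in a scintillation proximity assay with [³H]cAMP as substrate, measuring hydrolysis of cAMP to AMP. Ki values are means of at least two experiments. The ratio is the Ki for each off-target PDE divided by the PDE10A Ki.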

Homo sapiens [2] = species on record: Homo sapiens; experiment: Selectivity ratio of Ki for recombinant human PDE2 to Ki for recombinant human PDE10A; procedure, shortened: as §1
Homo sapiens [3] = species on record: Homo sapiens; experiment: Selectivity ratio of Ki for recombinant human PDE3 to Ki for recombinant human PDE10A; procedure, shortened: as §1
Homo sapiens [4] = species on record: Homo sapiens; experiment: Selectivity ratio of Ki for recombinant human PDE4 to Ki for recombinant human PDE10A; procedure, shortened: as §1
Homo sapiens [5] = species on record: Homo sapiens; experiment: Selectivity ratio of Ki for recombinant human PDE6 to Ki for recombinant human PDE10A; procedure, shortened: as §1
Homo sapiens [6] = species on record: Homo sapiens; experiment: Selectivity ratio of Ki for recombinant human PDE7 to Ki for recombinant human PDE10A; procedure, shortened: as §1
Homo sapiens [7] = species on record: Homo sapiens; experiment: Selectivity ratio of Ki for recombinant human PDE8 to Ki for recombinant human PDE10A; procedure, shortened: as §1
Homo sapiens [8] = species on record: Homo sapiens; experiment: Selectivity ratio of Ki for recombinant human PDE9 to Ki for recombinant human PDE10A; procedure, shortened: as §1
Homo sapiens [9] = species on record: Homo sapiens; experiment: Selectivity ratio of Ki for recombinant human PDE11 to Ki for recombinant human PDE10A; procedure, shortened: as §1
[10] = AUC (0 to 6 hrs) in rat at 10 mg/kg, po; assay type: ADME, organism-based; set-up: time < 6 hr, dose 10 mg/kg, route oral; settings: plasma
Procedure, shortened: (§2)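 Rat cassette-accelerated rapid screen, 10 mg/kg oral. Plasma exposure measured over 0–6 h. Brain drug concentration taken at 6 h. Brain/plasma ratio is brain over plasma drug concentration at 6 h.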

[11] = Ratio of drug level in brain to plasma in rat at 10 mg/kg, po at 6 hrs; assay type: ADME, organism-based; set-up: dose 10 mg/kg, route oral; settings: read-out: BPR; procedure, shortened: as §2
Rattus norvegicus = experiment: Antipsychotic activity in CD rat assessed as inhibition of MK-801-induced hyperactivity at 30 mg/kg, po relative to control; assay type: functional, organism-based; set-up: dose 30 mg/kg
Procedure, shortened: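 Male CD rats habituated to locomotor activity chambers 24 h before testing. On test day, MK-801 (0.3 mg/kg, sc) co-administered with PDE10 inhibitor (po), then rats placed in apparatus. Inhibition expressed as percent of activity in inhibitor + MK-801 group relative to vehicle + MK-801 group.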

Homo sapiens [12] = species on record: Homo sapiens; experiment: Selectivity ratio of Ki for recombinant human PDE5A to Ki for recombinant human PDE10A; procedure, shortened: as §1
[13] = molecular target: cAMP and cAMP-inhibited cGMP 3',5'-cyclic phosphodiesterase 10A (Homo sapiens, UniProt Q9Y233); experiment: Inhibition of recombinant human PDE10A using [3H]cAMP as substrate by scintillation proximity assay
Procedure, shortened: (§3)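 Scintillation proximity assay with [³H]cAMP as substrate, measuring hydrolysis of cAMP to AMP by recombinant human PDEs 1–11. Ki values are means of at least two experiments.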

Phosphodiesterase 6 = experiment: Inhibition of recombinant human PDE6 using [3H]cAMP as substrate by scintillation proximity assay; assay type: protein assay; procedure, shortened: as §3
[14] = Drug uptake in rat brain at 10 mg/kg, po after 6 hrs; assay type: ADME, organism-based; set-up: dose 10 mg/kg, route oral; settings: read-out: Drug uptake; procedure, shortened: as §2
Phosphodiesterase 7 = Phosphodiesterase 7 (Homo sapiens, UniProt Q13946+Q9NP56); experiment: Inhibition of recombinant human PDE7 using [3H]cAMP as substrate by scintillation proximity assay; assay type: protein assay; procedure, shortened: as §3
Phosphodiesterase 8 = Phosphodiesterase 8 (Homo sapiens, UniProt O95263+O60658); experiment: Inhibition of recombinant human PDE8 using [3H]cAMP as substrate by scintillation proximity assay; assay type: protein assay; procedure, shortened: as §3
[15] = molecular target: High affinity cGMP-specific 3',5'-cyclic phosphodiesterase 9A (Homo sapiens, UniProt O76083); experiment: Inhibition of recombinant human PDE9 using [3H]cAMP as substrate by scintillation proximity assay; procedure, shortened: as §3
[16] = molecular target: Dual 3',5'-cyclic-AMP and -GMP phosphodiesterase 11A (Homo sapiens, UniProt Q9HCR9); experiment: Inhibition of recombinant human PDE11 using [3H]cAMP as substrate by scintillation proximity assay; procedure, shortened: as §3
[17] = Plasma protein binding in rat; assay type: ADME, cell-free; settings: read-out: PPB (converted)
[18] = molecular target: 5-hydroxytryptamine receptor 1B (Homo sapiens) (UniProt P28222); experiment: Inhibition of 5HT1b at 10 uM
[19] = molecular target: cGMP-specific 3',5'-cyclic phosphodiesterase (Homo sapiens, UniProt O76074); experiment: Inhibition of recombinant human PDE5A using [3H]cAMP as substrate by scintillation proximity assay; procedure, shortened: as §3
Phosphodiesterase 1 = Phosphodiesterase 1 (Homo sapiens, UniProt P54750+Q01064+Q14123); experiment: Inhibition of recombinant human PDE1 using [3H]cAMP as substrate by scintillation proximity assay; assay type: protein assay; procedure, shortened: as §3
[20] = molecular target: cGMP-dependent 3',5'-cyclic phosphodiesterase (Homo sapiens, UniProt O00408); experiment: Inhibition of recombinant human PDE2 using [3H]cAMP as substrate by scintillation proximity assay; procedure, shortened: as §3
Phosphodiesterase 3 = Phosphodiesterase 3 (Homo sapiens, UniProt Q14432+Q13370); experiment: Inhibition of recombinant human PDE3 using [3H]cAMP as substrate by scintillation proximity assay; assay type: protein assay; procedure, shortened: as §3
Phosphodiesterase 4 = Phosphodiesterase 4 (Homo sapiens, UniProt P27815+Q08499+Q07343+Q08493); experiment: Inhibition of recombinant human PDE4 using [3H]cAMP as substrate by scintillation proximity assay; assay type: protein assay; procedure, shortened: as §3
[21] = molecular target: T1, 5-hydroxytryptamine receptor 3A (Homo sapiens) (UniProt P46098); experiment: Inhibition of 5HT3 at 10 uM
T1 sequence (whole entry): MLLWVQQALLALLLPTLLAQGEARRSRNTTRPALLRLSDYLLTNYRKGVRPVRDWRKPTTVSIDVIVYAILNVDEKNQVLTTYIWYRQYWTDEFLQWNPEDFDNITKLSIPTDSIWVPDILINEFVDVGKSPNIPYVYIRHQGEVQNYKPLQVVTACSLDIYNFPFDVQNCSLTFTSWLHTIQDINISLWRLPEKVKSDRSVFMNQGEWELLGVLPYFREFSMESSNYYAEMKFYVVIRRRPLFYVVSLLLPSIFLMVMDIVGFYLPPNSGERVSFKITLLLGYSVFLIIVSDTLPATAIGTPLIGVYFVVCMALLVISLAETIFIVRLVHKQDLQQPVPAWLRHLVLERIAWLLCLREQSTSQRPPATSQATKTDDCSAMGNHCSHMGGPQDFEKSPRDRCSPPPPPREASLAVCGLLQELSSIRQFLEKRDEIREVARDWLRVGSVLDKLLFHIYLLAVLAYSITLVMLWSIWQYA

[22] = molecular target: 5-hydroxytryptamine receptor 7 (Homo sapiens) (UniProt P34969); experiment: Inhibition of 5HT7 at 10 uM
[23] = molecular target: Casein kinase I isoform delta (Homo sapiens, UniProt P48730); experiment: Inhibition of CK1delta
[24] = Drug uptake in CD rat brain at 30 mg/kg, po after 1 hr; assay type: ADME, organism-based; set-up: dose 30 mg/kg, route oral; settings: read-out: Drug uptake

Chain of cAMP and cAMP-inhibited cGMP 3',5'-cyclic phosphodiesterase 10A (Q9Y233 whole entry): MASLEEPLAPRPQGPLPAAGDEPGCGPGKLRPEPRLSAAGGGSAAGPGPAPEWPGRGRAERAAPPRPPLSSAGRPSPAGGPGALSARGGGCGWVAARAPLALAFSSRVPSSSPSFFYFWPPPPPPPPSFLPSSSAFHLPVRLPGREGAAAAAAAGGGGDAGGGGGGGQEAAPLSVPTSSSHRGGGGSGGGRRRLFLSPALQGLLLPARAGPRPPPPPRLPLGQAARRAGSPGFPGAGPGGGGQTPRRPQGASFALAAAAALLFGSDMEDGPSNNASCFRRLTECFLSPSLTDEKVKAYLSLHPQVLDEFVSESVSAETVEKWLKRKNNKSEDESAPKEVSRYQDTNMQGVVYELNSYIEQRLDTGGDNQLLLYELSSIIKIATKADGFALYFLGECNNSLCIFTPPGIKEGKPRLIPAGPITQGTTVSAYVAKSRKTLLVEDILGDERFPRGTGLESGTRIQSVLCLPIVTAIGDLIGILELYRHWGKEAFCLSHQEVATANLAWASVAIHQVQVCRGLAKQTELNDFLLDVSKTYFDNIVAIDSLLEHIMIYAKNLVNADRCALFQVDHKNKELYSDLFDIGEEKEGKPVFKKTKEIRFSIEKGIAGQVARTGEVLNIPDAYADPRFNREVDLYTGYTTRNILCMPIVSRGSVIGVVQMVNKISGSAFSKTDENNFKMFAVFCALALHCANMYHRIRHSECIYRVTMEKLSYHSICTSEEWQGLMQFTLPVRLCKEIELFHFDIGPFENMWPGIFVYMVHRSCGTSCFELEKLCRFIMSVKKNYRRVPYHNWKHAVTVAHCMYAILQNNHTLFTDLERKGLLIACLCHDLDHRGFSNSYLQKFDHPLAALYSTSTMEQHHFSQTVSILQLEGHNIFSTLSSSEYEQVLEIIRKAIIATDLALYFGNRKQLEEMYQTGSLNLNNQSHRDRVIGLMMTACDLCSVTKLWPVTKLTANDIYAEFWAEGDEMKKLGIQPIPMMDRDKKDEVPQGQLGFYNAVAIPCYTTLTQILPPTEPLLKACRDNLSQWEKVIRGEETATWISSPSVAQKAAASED
Chain of High affinity cGMP-specific 3',5'-cyclic phosphodiesterase 9A (O76083 whole entry): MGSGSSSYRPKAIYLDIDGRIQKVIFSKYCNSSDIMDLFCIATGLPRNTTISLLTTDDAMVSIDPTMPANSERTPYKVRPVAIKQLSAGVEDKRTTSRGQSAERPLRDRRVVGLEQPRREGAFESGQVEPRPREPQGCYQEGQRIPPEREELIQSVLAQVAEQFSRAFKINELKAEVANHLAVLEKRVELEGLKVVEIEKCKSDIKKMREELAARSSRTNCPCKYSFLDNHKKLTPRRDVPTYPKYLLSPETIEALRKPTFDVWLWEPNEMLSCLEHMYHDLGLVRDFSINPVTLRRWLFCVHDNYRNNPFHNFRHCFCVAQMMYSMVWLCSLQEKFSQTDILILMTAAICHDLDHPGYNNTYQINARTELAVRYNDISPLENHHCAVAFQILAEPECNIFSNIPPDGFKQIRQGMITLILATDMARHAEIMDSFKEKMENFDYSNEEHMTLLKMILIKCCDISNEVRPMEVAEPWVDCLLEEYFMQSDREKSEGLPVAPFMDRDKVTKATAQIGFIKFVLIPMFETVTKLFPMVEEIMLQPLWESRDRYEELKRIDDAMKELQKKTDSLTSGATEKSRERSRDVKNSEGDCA
Chain of 5-hydroxytryptamine receptor 1B (Homo sapiens) (P28222 whole entry): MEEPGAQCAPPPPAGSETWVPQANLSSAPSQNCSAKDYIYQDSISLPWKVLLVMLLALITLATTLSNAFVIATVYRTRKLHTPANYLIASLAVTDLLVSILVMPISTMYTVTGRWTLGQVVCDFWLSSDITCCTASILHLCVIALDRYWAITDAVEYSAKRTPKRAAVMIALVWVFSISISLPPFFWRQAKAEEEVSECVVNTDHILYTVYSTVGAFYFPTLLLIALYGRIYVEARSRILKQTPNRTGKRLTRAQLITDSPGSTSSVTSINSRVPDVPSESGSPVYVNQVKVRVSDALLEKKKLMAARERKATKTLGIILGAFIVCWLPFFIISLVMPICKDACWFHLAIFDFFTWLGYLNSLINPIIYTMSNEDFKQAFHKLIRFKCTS
Chain of Dual 3',5'-cyclic-AMP and -GMP phosphodiesterase 11A (Q9HCR9 whole entry): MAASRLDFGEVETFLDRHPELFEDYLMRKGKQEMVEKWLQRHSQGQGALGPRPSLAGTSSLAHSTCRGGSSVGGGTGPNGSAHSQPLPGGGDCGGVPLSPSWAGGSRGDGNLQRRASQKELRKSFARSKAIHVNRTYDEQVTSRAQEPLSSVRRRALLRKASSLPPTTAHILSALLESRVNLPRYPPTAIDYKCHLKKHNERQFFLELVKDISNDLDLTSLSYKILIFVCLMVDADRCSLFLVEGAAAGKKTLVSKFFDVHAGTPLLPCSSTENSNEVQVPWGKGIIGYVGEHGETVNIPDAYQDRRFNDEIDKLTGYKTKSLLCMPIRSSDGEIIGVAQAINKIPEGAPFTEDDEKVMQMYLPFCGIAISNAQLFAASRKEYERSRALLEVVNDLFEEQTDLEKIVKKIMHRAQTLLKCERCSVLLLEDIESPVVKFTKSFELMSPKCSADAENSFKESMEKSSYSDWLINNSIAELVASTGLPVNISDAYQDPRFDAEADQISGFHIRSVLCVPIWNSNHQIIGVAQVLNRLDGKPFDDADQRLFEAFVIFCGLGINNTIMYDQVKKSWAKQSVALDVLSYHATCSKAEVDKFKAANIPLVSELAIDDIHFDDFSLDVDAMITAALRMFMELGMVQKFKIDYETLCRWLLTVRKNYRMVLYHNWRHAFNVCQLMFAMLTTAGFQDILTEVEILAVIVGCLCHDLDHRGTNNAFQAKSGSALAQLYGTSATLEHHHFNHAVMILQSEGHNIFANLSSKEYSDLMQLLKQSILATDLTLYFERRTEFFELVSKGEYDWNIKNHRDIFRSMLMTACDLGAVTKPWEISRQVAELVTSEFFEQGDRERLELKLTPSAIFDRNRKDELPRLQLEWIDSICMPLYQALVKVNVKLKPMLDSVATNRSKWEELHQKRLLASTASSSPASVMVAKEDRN
Chain of 5-hydroxytryptamine receptor 7 (Homo sapiens) (P34969 whole entry, canonical isoform): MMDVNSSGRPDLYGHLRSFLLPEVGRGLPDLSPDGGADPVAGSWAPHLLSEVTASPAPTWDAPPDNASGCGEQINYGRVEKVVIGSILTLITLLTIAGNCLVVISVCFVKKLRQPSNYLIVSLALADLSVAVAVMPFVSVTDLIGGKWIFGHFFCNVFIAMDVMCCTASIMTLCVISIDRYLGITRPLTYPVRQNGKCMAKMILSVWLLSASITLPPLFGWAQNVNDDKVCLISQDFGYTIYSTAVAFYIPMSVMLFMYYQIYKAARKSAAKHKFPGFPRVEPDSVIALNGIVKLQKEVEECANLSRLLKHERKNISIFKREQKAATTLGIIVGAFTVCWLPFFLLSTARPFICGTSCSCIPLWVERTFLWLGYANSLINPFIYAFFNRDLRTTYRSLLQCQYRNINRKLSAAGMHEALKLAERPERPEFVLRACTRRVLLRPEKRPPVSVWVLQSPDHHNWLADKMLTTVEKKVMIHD
Chain of cGMP-dependent 3',5'-cyclic phosphodiesterase (O00408 whole entry): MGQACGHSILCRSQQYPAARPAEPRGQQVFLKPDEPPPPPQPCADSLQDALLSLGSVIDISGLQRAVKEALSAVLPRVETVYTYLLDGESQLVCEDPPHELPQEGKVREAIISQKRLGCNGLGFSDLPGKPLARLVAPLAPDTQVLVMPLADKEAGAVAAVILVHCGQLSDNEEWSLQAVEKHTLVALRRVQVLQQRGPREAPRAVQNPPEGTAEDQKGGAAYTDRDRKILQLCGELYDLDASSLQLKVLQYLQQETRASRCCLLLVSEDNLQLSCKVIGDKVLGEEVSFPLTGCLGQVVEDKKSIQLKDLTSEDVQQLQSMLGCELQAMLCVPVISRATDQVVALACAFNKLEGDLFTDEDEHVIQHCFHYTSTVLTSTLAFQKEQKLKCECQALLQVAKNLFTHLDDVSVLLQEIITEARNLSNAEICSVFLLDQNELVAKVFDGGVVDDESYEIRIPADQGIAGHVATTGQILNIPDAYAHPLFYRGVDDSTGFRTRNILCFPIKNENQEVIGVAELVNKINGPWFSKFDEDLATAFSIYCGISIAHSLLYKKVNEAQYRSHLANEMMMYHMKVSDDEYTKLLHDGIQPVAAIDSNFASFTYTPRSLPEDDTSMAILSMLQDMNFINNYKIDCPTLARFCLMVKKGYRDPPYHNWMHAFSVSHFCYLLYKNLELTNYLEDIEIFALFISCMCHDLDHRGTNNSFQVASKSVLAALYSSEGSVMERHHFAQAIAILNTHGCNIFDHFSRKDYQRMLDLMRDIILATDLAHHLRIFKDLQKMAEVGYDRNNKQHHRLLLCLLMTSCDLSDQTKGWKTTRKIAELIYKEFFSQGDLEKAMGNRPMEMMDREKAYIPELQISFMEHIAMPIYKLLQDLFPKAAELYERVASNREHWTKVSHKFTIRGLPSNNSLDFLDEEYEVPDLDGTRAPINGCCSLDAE
Chain of Casein kinase I isoform delta (P48730 whole entry, canonical isoform): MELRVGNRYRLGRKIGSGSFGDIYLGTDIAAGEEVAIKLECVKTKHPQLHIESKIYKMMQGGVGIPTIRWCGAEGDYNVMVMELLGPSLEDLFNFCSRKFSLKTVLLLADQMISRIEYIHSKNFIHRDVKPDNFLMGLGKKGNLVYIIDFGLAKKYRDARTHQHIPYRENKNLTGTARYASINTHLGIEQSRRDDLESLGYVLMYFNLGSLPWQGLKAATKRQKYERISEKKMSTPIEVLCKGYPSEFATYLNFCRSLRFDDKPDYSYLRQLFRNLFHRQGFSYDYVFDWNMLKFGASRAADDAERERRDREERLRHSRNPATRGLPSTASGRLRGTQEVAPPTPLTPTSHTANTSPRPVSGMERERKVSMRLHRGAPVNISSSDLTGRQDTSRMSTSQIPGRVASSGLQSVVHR

**Q.** For `COc1cc(C)c2nc3[nH]nc(C)c3c(N3CCCOCC3)c2c1`, which Ratio Ki (Homo sapiens [1]) is on record?
**A.** Its Ratio Ki is over 1450.

**Q.** What about the Ratio Ki (Homo sapiens [2]) of the same molecule?
**A.** The Ratio Ki was over 1450.

**Q.** And the Ratio Ki (Homo sapiens [3])?
**A.** Its Ratio Ki is over 1450.

**Q.** What about the Ratio Ki (Homo sapiens [4]) of the same molecule?
**A.** Its Ratio Ki is over 1450.

**Q.** What about the Ratio Ki (Homo sapiens [5]) of the same molecule?
**A.** Its Ratio Ki is over 1450.

**Q.** And the Ratio Ki (Homo sapiens [6])?
**A.** Its Ratio Ki is over 1450.

**Q.** What about the Ratio Ki (Homo sapiens [7]) of the same molecule?
**A.** The Ratio Ki was over 1450.

**Q.** What about the Ratio Ki (Homo sapiens [8]) of the same molecule?
**A.** Its Ratio Ki is over 1450.

**Q.** And the Ratio Ki (Homo sapiens [9])?
**A.** The Ratio Ki was over 1450.

**Q.** And the AUC(0-t) at 6 h [10]?
**A.** Its AUC(0-t) at 6 h is 11 µM·h.

**Q.** What about the Kp at 6 h [11] of the same molecule?
**A.** Its Kp at 6 h is 0.3.

**Q.** What about the inhibition (Rattus norvegicus) of the same molecule?
**A.** Its inhibition is “Active”.

**Q.** What about the Ratio Ki (Homo sapiens [12]) of the same molecule?
**A.** Its Ratio Ki is over 1450.

**Q.** And the Ki [13]?
**A.** Its Ki is 3.6 nM.

**Q.** What does the source list for `COc1cc(C)c2nc3[nH]nc(C)c3c(NCC3CCOCC3)c2c1`?
**A.** Ki (Phosphodiesterase 6): 697 nM; Ki [13]: 52 nM

**Q.** For `Cc1n[nH]c2nc3ccc(Cl)cc3c(N3CCNCC3)c12`, which Ki [13] is on record?
**A.** Its Ki is 419 nM.

**Q.** Which Ki (Phosphodiesterase 6) does the source give for `COc1cc(C)c2nc3[nH]nc(C)c3c(NCC3CCCCO3)c2c1` (stereo not given) here?
**A.** Its Ki is 843 nM.

**Q.** What about the Ki [13] of the same molecule?
**A.** The Ki was 130 nM.

**Q.** For `COc1cc(C)c2nc3[nH]nc(C)c3c(NCCc3ccncc3)c2c1`, which Ki (Phosphodiesterase 6) is on record?
**A.** The Ki was 554 nM.

**Q.** And the Ki [13]?
**A.** Its Ki is 70 nM.

**Q.** For `COc1cc(C)c2nc3[nH]nc(C)c3c(N3CCC(N)CC3)c2c1`, which concentration at 6 h [14] is on record?
**A.** The concentration at 6 h was under 10 ng/g.

**Q.** What about the Ki [13] of the same molecule?
**A.** Its Ki is 1 nM.

**Q.** Which Ki [13] does the source give for `COc1cc(C)c2nc3[nH]nc(C)c3c(N3CCSCC3)c2c1` here?
**A.** The Ki was 196 nM.

**Q.** With `Cc1n[nH]c2nc3ccccc3c(N3CCNCC3)c12` as the molecule, how does the Ki [13] read?
**A.** The Ki was 550 nM.

**Q.** For `COc1cc(C)c2nc3[nH]nc(C)c3c(N3CCOC(CO)C3)c2c1` (racemic), which concentration at 6 h [14] is on record?
**A.** Its concentration at 6 h is under 10 ng/g.

**Q.** And the Ki [13]?
**A.** The Ki was 9.6 nM.

**Q.** What does the source list for `COc1cc(C)c2nc3[nH]nc(C)c3c(N3CCNCC3)c2c1`?
**A.** Ki (Phosphodiesterase 6): >= 770 nM; Ki (Phosphodiesterase 7): >= 770 nM; Ki (Phosphodiesterase 8): >= 770 nM; Ki [15]: ≥ 770 nM; Ki [16]: ≥ 770 nM; AUC(0-t) at 6 h [10]: 3.3 µM·h; concentration at 6 h [14]: 123 ng/g; Kp at 6 h [11]: 1.2; fraction unbound [17]: 0.16; inhibition [18]: 54%; Ki [19]: > 100000 nM; Ki (Phosphodiesterase 1): >= 770 nM; Ki [20]: ≥ 770 nM; Ki (Phosphodiesterase 3): >= 770 nM; Ki (Phosphodiesterase 4): >= 770 nM; inhibition [21]: 54%; inhibition [22]: 54%; IC50 [23]: 320 nM

**Q.** For `COc1cc(C)c2nc3[nH]nc(C)c3c(NCC3CN(C)CCO3)c2c1` (stereo not given), which Ki [13] is on record?
**A.** Its Ki is 280 nM.

**Q.** Which concentration at 6 h [14] does the source give for `COc1cc(C)c2nc3[nH]nc(C)c3c(N3CCCC(CO)C3)c2c1` (racemic) here?
**A.** The concentration at 6 h was under 10 ng/g.

**Q.** What about the Ki [13] of the same molecule?
**A.** The Ki was 29 nM.

**Q.** For `COc1cc(C)c2nc3[nH]nc(C)c3c(N3CCOCC3)c2c1`, which Ki [13] is on record?
**A.** The Ki was 23 nM.

**Q.** Which Ki [13] does the source give for `COc1cc(C)c2nc3[nH]nc(C)c3c(N3CCC(CN)CC3)c2c1` here?
**A.** The Ki was 0.5 nM.

**Q.** Which AUC(0-t) at 6 h [10] does the source give for `COc1cc(C)c2nc3[nH]nc(C)c3c(N3CCN(C(N)=O)[C@@H](C)C3)c2c1` here?
**A.** Its AUC(0-t) at 6 h is 9.5 µM·h.

**Q.** And the concentration at 6 h [14]?
**A.** Its concentration at 6 h is under 10 ng/g.

**Q.** And the inhibition (Rattus norvegicus)?
**A.** The inhibition was “inactive”.

**Q.** And the concentration at 1 h [24]?
**A.** Its concentration at 1 h is 27 ng/g.

**Q.** And the Ki [13]?
**A.** Its Ki is 3.3 nM.
